This note sets out measurements from ChEMBL document CHEMBL1255555, “Parallel synthesis and anti-inflammatory activity of cyclic peptides cyclosquamosin D and Met-cherimolacyclopeptide B and their analogs” (2010).

Test [1] has as its system J774.A1. Put plainly: Antiinflammatory activity in mouse J774A1 cells assessed as inhibition of LPS-stimulated TNFalpha stimulation after 4 hrs by ELISA. The class given is functional, cell-based. Put shortly: (§1)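 Murine macrophage J774A.1 cells in RPMI1640 with 10% heat-inactivated FBS, glutamine, pyruvate, nonessential amino acids, HEPES and 2-mercaptoethanol. Peptides, dissolved in DMSO, added for 1 h at 37 °C before LPS (0.1 µg/mL) for a further 4 or 6 h. IL-6 or TNF-α in supernatant measured by sandwich ELISA: biotinylated detection antibody, avidin-HRP, ABTS substrate, OD 405 nm.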

The test system of test [2] is J774.A1. Put plainly: Antiinflammatory activity in mouse J774A1 cells assessed as inhibition of LPS-stimulated IL6 stimulation after 4 hrs by ELISA. It is filed as functional. In a few lines: as §1

Activity calls are given as the source filed them. The calls are words filed in the database; no cut-off is given here. Residues, ends and D or L forms follow the SMILES beside them.

Regarding `CC[C@@H](C)[C@@H]1NC(=O)[C@@H]2CCCN2C(=O)[C@H](CC(C)C)NC(=O)[C@H](C)NC(=O)CNC(=O)[C@H]([C@@H](C)O)NC(=O)[C@H](CCC(N)=O)NC(=O)[C@@H]2CCCN2C1=O`, the outcome with J774.A1 [1] and in the test on J774.A1 [2] was Active.
Consider `CC(C)C[C@@H]1NC(=O)[C@H](C(C)C)NC(=O)CNC(=O)[C@H](C)NC(=O)[C@@H]2CCCN2C(=O)[C@H](Cc2ccc(O)cc2)NC(=O)[C@H](Cc2ccc(O)cc2)NC(=O)[C@H](CO)NC1=O` (cyclo(AGVLSYYP)), for which the result with J774.A1 [1] and with J774.A1 [2] was Active.
For the molecule `CC[C@H](C)[C@@H]1NC(=O)[C@@H]2CCCN2C(=O)[C@H](CC(C)C)NC(=O)[C@H](CCSC)NC(=O)[C@H](C)NC(=O)[C@H]([C@@H](C)O)NC(=O)[C@H](CCC(N)=O)NC(=O)[C@@H]2CCCN2C1=O` (cyclo(AMLPIPQT)), the result with J774.A1 [1] and with J774.A1 [2] was Active.
`CC(C)C[C@@H]1NC(=O)[C@H](C(C)C)NC(=O)[C@H](C)NC(=O)CNC(=O)[C@@H]2CCCN2C(=O)[C@H](Cc2ccc(O)cc2)NC(=O)[C@H](Cc2ccc(O)cc2)NC(=O)[C@H](CO)NC1=O` (cyclo(AVLSYYPG)): the result in the test with J774.A1 [2] was Active.
`COc1ccc(C[C@@H]2NC(=O)[C@H](Cc3ccc(O)cc3)NC(=O)[C@H](CO)NC(=O)[C@H](CC(C)C)NC(=O)[C@H](C(C)C)NC(=O)CNC(=O)CNC(=O)[C@@H]3CCCN3C2=O)cc1` (cyclo(GGVLSYY(Me)P)): the result in the test on J774.A1 [1] was inactive. Further, in the test on J774.A1 [2], the outcome was Active. Moreover, the Activity in the test on J774.A1 [2] (record 2) is 25%.
